ChEMBL document CHEMBL3124814, “Synthesis and Anti-HCV Activity of 4-Hydroxyamino α-Pyranone Carboxamide Analogues” (ACS Med Chem Lett, 2014)

Key:
[1] = system: Hepatitis C virus; experiment: Antiviral activity against HCV1b infected in human HuH7 cells expressing luciferase reporter gene assessed as reduction of luciferase activity after 3 days; type: functional, organism-based, Hepacivirus hominis; conditions: genotype 1b, Huh-7, 72 h
Outline: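 Subgenomic HCV replicon cells with luciferase reporter (LucNeo#2), 50,000 cells/mL in DMEM + 10% FBS, antibiotics, 1 mg/mL G418 for 24 h; then 3 days with various compound concentrations in fresh medium lacking G418. Cells PBS-washed, lysed, luciferase read by luminometer; EC50 as concentration giving 50% inhibition of luciferase activity.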

[2] = Cytotoxicity against human HuH7 cells expressing luciferase reporter gene after 3 days by WST-8 assay; type: cell-based, Huh-7
Outline: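 LucNeo#2 subgenomic replicon cells, 50,000 cells/mL, pre-incubated 24 h in DMEM/10% FBS/antibiotics/1 mg/mL G418, then exposed 3 days to various compound concentrations without G418.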

[3] = (§1) Selectivity index, ratio of CC50 for human HuH7 cells to EC50 for HCV1b; parameters: species or system Huh-7
Outline: (§2)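 Ratio of CC50 (WST-8 viable cell reduction) to EC50 (luciferase inhibition), both from LucNeo#2 replicon cells treated 3 days with compound in G418-free medium.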

[4] = system: Huh-7; experiment: as §1; outline: as §2
[5] = Cytotoxicity against human NNC2 cells assessed as GAPDH RNA level; type: cell-based
Outline: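 NNC#2 full-genome replicon cells, 30,000 cells/mL, 24 h in DMEM/10% FBS/1 mg/mL G418, then 3 days with various concentrations without G418. GAPDH RNA, as cell-viability index, measured by real-time PCR simultaneously with HCV RNA; CC50 derived.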

[6] = system: Hepatitis C virus; experiment: Antiviral activity against HCV1b infected in human NNC2 cells assessed as inhibition of viral RNA replication after 3 days by RT-PCR analysis; type: functional, organism-based, Hepacivirus hominis; conditions: genotype 1b, NNC2, 72 h
Outline: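 Full-genome HCV RNA replicon cells (NNC#2), 30,000 cells/mL, held 24 h in DMEM + 10% FBS + 1 mg/mL G418, then 3 days in fresh G418-free medium with various concentrations.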

Row | SMILES | EC50 [1] [nM] | CC50 at 72 h [2] [nM] | Ratio CC50/EC50 [3] | Ratio CC50/EC50 [4] | CC50 [5] [nM] | EC50 [6] [nM] | EC90 [6] [nM]
1 | COc1ccc(-c2cc(NO)c(C(=O)NCCO)c(=O)o2)cc1 | 1410 | > 20000 | 14.2 |  |  |  | 
2 | CNC(=O)c1c(NO)cc(-c2ccccc2)oc1=O | 600 | > 20000 | 33.3 |  |  |  | 
3 | CCCNC(=O)c1c(NO)cc(-c2ccccc2)oc1=O | 450 | > 20000 | 44.4 |  |  |  | 
4 | Cc1ccc(NC(=O)c2c(NO)cc(-c3ccc(Cl)cc3)oc2=O)cc1 | 1430 | > 20000 | 14 |  |  |  | 
5 | COC(=O)CNC(=O)c1c(NO)cc(-c2ccccc2)oc1=O | 1840 | > 20000 | 10.9 |  |  |  | 
6 | CC(C)NC(=O)c1c(NO)cc(-c2ccccc2)oc1=O | 450 | > 20000 | 44.4 |  |  |  | 
7 | Cc1ccc(NC(=O)c2c(NO)cc(-c3ccc(F)cc3)oc2=O)cc1 | 1950 | > 20000 | 10.2 |  |  |  | 
8 | CCC[C@H](NC(=O)[C@@H]1[C@H]2CCC[C@H]2CN1C(=O)[C@@H](NC(=O)[C@@H](NC(=O)c1cnccn1)C1CCCCC1)C(C)(C)C)C(=O)C(=O)NC1CC1 [TELAPREVIR] | 450 | > 20000 |  | 44.4 |  |  | 
9 | CNC(=O)c1c(NO)cc(-c2ccc(OC)cc2)oc1=O | 700 | > 20000 | 28.6 |  |  |  | 
10 | O=C(NCc1ccccc1)c1c(NO)cc(-c2ccc(F)cc2)oc1=O | 1180 | > 20000 | 16.9 |  |  |  | 
11 | CCNC(=O)c1c(NO)cc(-c2ccccc2)oc1=O | 1000 | > 20000 | 20 |  |  |  | 
12 | O=C(NCCO)c1c(NO)cc(-c2ccc(F)cc2)oc1=O | 2980 | > 20000 | 6.7 |  |  |  | 
13 | COC(=O)c1ccc(NC(=O)c2c(NO)cc(-c3ccccc3)oc2=O)cc1 | 330 | > 20000 | 60.6 |  |  |  | 
14 | CNC(=O)c1c(-c2ccc(F)cc2)oc2cc(N(CCO)S(C)(=O)=O)c(C3CC3)cc12 [NESBUVIR] | 350 | > 20000 | 57.1 |  |  |  | 
15 | COC(=O)CNC(=O)c1c(NO)cc(-c2ccc(F)cc2)oc1=O | 1930 | > 20000 | 10.3 |  |  |  | 
16 | O=C(NCCO)c1c(NO)cc(-c2ccc(Cl)cc2)oc1=O | 4000 | > 20000 | 5 |  |  |  | 
17 | O=C(NCc1ccccc1)c1c(NO)cc(-c2ccc(Cl)cc2)oc1=O | 680 | > 20000 | 29.4 |  |  |  | 
18 | O=C(Nc1ccccc1)c1c(NO)cc(-c2ccc(Cl)cc2)oc1=O | 560 | 11000 | 19.6 |  |  |  | 
19 | Cc1ccc(NC(=O)c2c(NO)cc(-c3ccccc3)oc2=O)cc1 | 180 | > 20000 | 111.1 |  | > 10000 | 77 | 450
20 | O=C(Nc1ccc(F)cc1)c1c(NO)cc(-c2ccccc2)oc1=O | 320 | > 20000 | 62.5 |  |  |  | 
21 | COc1ccc(-c2cc(NO)c(C(=O)Nc3ccccc3)c(=O)o2)cc1 | 560 | 16200 | 28.9 |  |  |  | 
22 | CNC(=O)c1c(NO)cc(-c2ccc(C)cc2)oc1=O | 1420 | > 20000 | 14.1 |  |  |  | 

Row | SMILES | EC50 [1] [nM] | CC50 at 72 h [2] [nM] | Ratio CC50/EC50 [3] | Ratio CC50/EC50 [4] | CC50 [5] [nM] | EC50 [6] [nM] | EC90 [6] [nM]
23 | O=C(NCc1ccccc1)c1c(NO)cc(-c2ccccc2)oc1=O | 290 | > 20000 | 69 |  |  |  | 
24 | Cc1ccc(-c2cc(NO)c(C(=O)Nc3ccccc3)c(=O)o2)cc1 | 1450 | > 20000 | 13.8 |  |  |  | 
25 | O=C(Nc1ccccc1)c1c(NO)cc(-c2ccc(F)cc2)oc1=O | 1060 | 10300 | 9.7 |  |  |  | 
26 | CNC(=O)c1c(NO)cc(-c2ccc(F)cc2)oc1=O | 1750 | > 20000 | 11.4 |  |  |  | 
27 | O=C(Nc1ccc(Cl)cc1)c1c(NO)cc(-c2ccccc2)oc1=O | 400 | > 20000 | 50 |  |  |  | 
28 | Cc1ccccc1NC(=O)c1c(NO)cc(-c2ccccc2)oc1=O | 540 | > 20000 | 37 |  |  |  | 
29 | O=C(NCCO)c1c(NO)cc(-c2ccccc2)oc1=O | 1480 | > 20000 | 13.5 |  |  |  | 
30 | COc1ccc(-c2cc(NO)c(C(=O)NCc3ccccc3)c(=O)o2)cc1 | 570 | > 20000 | 35.1 |  |  |  | 
31 | COC(=O)CNC(=O)c1c(NO)cc(-c2ccc(OC)cc2)oc1=O | 2960 | > 20000 | 6.7 |  |  |  | 
32 | O=C(Nc1ccc(Br)cc1)c1c(NO)cc(-c2ccccc2)oc1=O | 300 | > 20000 | 66.7 |  |  |  | 
33 | CNC(=O)c1c(NO)cc(-c2ccc(Cl)cc2)oc1=O | 780 | > 20000 | 25.6 |  |  |  | 
34 | Cc1ccc(NC(=O)c2c(NO)cc(-c3ccc(C)cc3)oc2=O)cc1 | 460 | > 20000 | 43.5 |  |  |  | 
35 | O=C(Nc1ccc(O)cc1)c1c(NO)cc(-c2ccccc2)oc1=O | 1000 | > 20000 | 20 |  |  |  | 
36 | COc1ccc(NC(=O)c2c(NO)cc(-c3ccccc3)oc2=O)cc1 | 170 | > 20000 | 117.6 |  |  |  | 
37 | Cc1cccc(NC(=O)c2c(NO)cc(-c3ccccc3)oc2=O)c1 | 270 | > 20000 | 74.1 |  |  |  | 
38 | O=C(Nc1ccccc1)c1c(NO)cc(-c2ccccc2)oc1=O | 350 | 11600 | 33.1 |  |  |  | 
39 | Cc1ccc(-c2cc(NO)c(C(=O)NCc3ccccc3)c(=O)o2)cc1 | 910 | > 20000 | 21.9 |  |  |  | 
40 | O=C(NCCCO)c1c(NO)cc(-c2ccccc2)oc1=O | 450 | > 20000 | 44.4 |  |  |  | 
41 | COC(=O)CNC(=O)c1c(NO)cc(-c2ccc(Cl)cc2)oc1=O | 3060 | > 20000 | 6.5 |  |  |  | 
42 | Cc1ccc(-c2cc(NO)c(C(=O)NCCO)c(=O)o2)cc1 | 2580 | > 20000 | 7.7 |  |  |  | 
43 | COc1ccc(-c2cc(NO)c(C(=O)Nc3ccc(C)cc3)c(=O)o2)cc1 | 1600 | > 20000 | 12.5 |  |  |  | 
44 | COC(=O)CNC(=O)c1c(NO)cc(-c2ccc(C)cc2)oc1=O | 3990 | > 20000 | 5 |  |  |  | 
